Source: ChEMBL document CHEMBL3352743, “Chemically accessible hsp90 inhibitor that does not induce a heat shock response” (ACS Med Chem Lett, 2014)
pIC50: −log10 of the molar value. Converted amounts (≈) assume the structure as drawn. Values belong to the compound of their own block, whether it stands above or below them. The source made the active and inactive calls. No cut-off for these calls is given here. Peptide text beside a SMILES is read from it.

Tests used:
[1] = Cytotoxicity against human HCT116 cells after 72 hrs by CCK8 assay; type: functional, cell-based; details: HCT-116, 72 h
[2] = Cytotoxicity against human MIAPaCa2 cells after 72 hrs by CCK8 assay; type: functional, cell-based; details: MIA PaCa-2, 72 h
[3] = Solubility in 80% EtOH/20% water; type: physicochemical
[4] = target: Heat shock protein HSP 90-beta (Homo sapiens) (UniProt P08238); test: Binding affinity to HSP90 in human HCT116 cells by coomassie blue staining and Western blotting based pull down assay; type: cell-based; details: HCT-116
Sequence of Heat shock protein HSP 90-beta (Homo sapiens) (P08238 whole entry): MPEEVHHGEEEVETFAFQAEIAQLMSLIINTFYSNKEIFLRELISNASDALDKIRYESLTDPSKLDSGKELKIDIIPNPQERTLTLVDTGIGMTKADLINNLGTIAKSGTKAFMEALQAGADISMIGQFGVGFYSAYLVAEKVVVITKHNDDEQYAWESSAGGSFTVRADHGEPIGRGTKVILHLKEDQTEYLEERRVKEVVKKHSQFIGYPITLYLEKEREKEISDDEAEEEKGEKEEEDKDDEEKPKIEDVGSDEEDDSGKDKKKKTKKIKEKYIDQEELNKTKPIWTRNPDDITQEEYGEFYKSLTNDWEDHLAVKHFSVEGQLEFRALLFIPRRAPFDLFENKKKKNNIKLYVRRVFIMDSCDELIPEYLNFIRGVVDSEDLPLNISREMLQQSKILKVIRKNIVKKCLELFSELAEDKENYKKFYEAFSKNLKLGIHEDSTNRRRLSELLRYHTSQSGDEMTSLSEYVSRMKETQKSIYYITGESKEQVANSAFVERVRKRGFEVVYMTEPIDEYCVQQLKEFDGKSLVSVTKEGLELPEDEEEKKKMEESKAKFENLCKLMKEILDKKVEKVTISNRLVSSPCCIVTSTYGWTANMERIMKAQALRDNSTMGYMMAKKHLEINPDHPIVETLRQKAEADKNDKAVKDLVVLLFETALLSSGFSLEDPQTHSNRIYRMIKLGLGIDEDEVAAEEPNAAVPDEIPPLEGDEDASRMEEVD
Method in brief: (§1)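 Biotin-tagged analogue (0.1 mg) incubated in HCT-116 or MiaPaCa-2 cell lysate, then recovered on NeutrAvidin beads. Bound proteins eluted in sample buffer, visualized by Coomassie stain or Western blot, and identified by nano-LC/MS/MS. Image representative of 3 independent assays.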

[5] = target: Heat shock protein HSP 90-beta (Homo sapiens) (UniProt P08238); test: Binding affinity to HSP90 in human MIAPaCa2 cells by coomassie blue staining and Western blotting based pull down assay; type: cell-based; details: MIA PaCa-2; method in brief: as §1
[6] = target: Heat shock protein HSP 90-beta (Oryctolagus cuniculus) (UniProt P30947); test: Inhibition of HSP90 in rabbit reticulocyte lysates at 5 uM […] by firefly luciferase protein re-folding assay; details: in the assay text read “2 hrs” for “5 hrs”
Sequence of Heat shock protein HSP 90-beta (Oryctolagus cuniculus) (P30947 whole entry): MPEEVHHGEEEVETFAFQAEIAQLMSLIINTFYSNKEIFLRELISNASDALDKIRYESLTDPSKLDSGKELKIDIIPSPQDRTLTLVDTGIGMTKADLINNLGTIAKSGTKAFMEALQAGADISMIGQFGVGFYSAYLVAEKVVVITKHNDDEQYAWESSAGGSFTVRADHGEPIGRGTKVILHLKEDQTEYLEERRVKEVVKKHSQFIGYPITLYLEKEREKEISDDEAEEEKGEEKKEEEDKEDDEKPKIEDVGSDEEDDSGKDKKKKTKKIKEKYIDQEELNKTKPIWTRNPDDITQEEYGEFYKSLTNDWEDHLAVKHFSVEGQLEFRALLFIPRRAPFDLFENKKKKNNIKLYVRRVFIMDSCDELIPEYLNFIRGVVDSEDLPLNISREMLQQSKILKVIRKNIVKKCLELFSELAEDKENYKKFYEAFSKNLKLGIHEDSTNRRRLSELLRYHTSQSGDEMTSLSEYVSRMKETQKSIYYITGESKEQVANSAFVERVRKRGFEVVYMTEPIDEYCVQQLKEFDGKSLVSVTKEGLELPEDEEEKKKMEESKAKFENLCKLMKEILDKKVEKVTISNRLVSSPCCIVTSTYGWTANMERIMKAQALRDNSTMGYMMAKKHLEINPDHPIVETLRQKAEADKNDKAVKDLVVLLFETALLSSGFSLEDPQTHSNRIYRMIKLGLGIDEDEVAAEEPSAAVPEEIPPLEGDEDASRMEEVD
Method in brief: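 Denatured firefly luciferase incubated for 2 h in rabbit reticulocyte lysate pretreated with compound. Refolding read as luciferase activity relative to control. Mean ± SEM, n = 3.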

[7] = Reduction in HSF1 protein expression in human HCT116 cells at IC50 level by western blotting method; type: functional, cell-based; details: HCT-116
[8] = Reduction in HSP90 protein expression in human HCT116 cells at IC50 level by western blotting method; type: functional, cell-based; details: HCT-116
[9] = Reduction in HSP70 protein expression in human HCT116 cells at IC50 level by western blotting method; type: functional, cell-based; details: HCT-116
[10] = Reduction in HSP40 protein expression in human HCT116 cells at IC50 level by western blotting method; type: functional, cell-based; details: HCT-116
[11] = Reduction in HSP27 protein expression in human HCT116 cells at IC50 level by western blotting method; type: functional, cell-based; details: HCT-116
[12] = Reduction in HSF1 protein expression in human MIAPaCa2 cells at IC50 level by western blotting method; type: functional, cell-based; details: MIA PaCa-2
[13] = Reduction in HSP90 protein expression in human MIAPaCa2 cells at IC50 level by western blotting method; type: functional, cell-based; details: MIA PaCa-2
[14] = Reduction in HSP70 protein expression in human MIAPaCa2 cells at IC50 level by western blotting method; type: functional, cell-based; details: MIA PaCa-2
[15] = Reduction in HSP40 protein expression in human MIAPaCa2 cells at IC50 level by western blotting method; type: functional, cell-based; details: MIA PaCa-2
[16] = Reduction in HSP27 protein expression in human MIAPaCa2 cells at IC50 level by western blotting method; type: functional, cell-based; details: MIA PaCa-2
[17] = Reduction in HSF1 protein expression in human HCT116 cells at 50 uM by western blotting method relative to untreated control; type: functional, cell-based; details: HCT-116
[18] = Reduction in HSP90 protein expression in human HCT116 cells at 50 uM by western blotting method relative to untreated control; type: functional, cell-based; details: HCT-116
[19] = Reduction in HSP70 protein expression in human HCT116 cells at 50 uM by western blotting method relative to untreated control; type: functional, cell-based; details: HCT-116
[20] = Reduction in HSP40 protein expression in human HCT116 cells at 50 uM by western blotting method relative to untreated control; type: functional, cell-based; details: HCT-116
[21] = Reduction in HSP27 protein expression in human HCT116 cells at 50 uM by western blotting method relative to untreated control; type: functional, cell-based; details: HCT-116
[22] = Reduction in HSF1 protein expression in human MIAPaCa2 cells at 50 uM by western blotting method relative to untreated control; type: functional, cell-based; details: MIA PaCa-2
[23] = Reduction in HSP90 protein expression in human MIAPaCa2 cells at 50 uM by western blotting method relative to untreated control; type: functional, cell-based; details: MIA PaCa-2
[24] = Reduction in HSP70 protein expression in human MIAPaCa2 cells at 50 uM by western blotting method relative to untreated control; type: functional, cell-based; details: MIA PaCa-2
[25] = Reduction in HSP40 protein expression in human MIAPaCa2 cells at 50 uM by western blotting method relative to untreated control; type: functional, cell-based; details: MIA PaCa-2
[26] = Reduction in HSP27 protein expression in human MIAPaCa2 cells at 50 uM by western blotting method relative to untreated control; type: functional, cell-based; details: MIA PaCa-2
HCT-116 [27] = test: Induction of apoptosis in human HCT116 cells at 50 uM after 24 hrs by annexin V and 7-AAD staining based flow cytometry; type: functional
HCT-116 [28] = test: Induction of apoptosis in human HCT116 cells assessed as caspase 3/7 activation at 50 uM after 24 hrs by luminometry; type: functional
MIA PaCa-2 [29] = test: Induction of apoptosis in human MIAPaCa2 cells assessed as caspase 3/7 activation at 50 uM after 24 hrs by luminometry; type: functional
HCT-116 [30] = test: Induction of cell cycle arrest in human HCT116 cells assessed as accumulation at G0/G1 phase at 5 uM after 24 hrs by propidium iodide staining based cytometry; type: functional
MIA PaCa-2 [31] = test: Induction of cell cycle arrest in human MIAPaCa2 cells assessed as accumulation at G0/G1 phase at 5 uM after 24 hrs by propidium iodide staining based cytometry; type: functional
[32] = target: Heat shock protein HSP 90-beta (Oryctolagus cuniculus) (UniProt P30947); test: Inhibition of HSP90 in rabbit reticulocyte lysates at 5 uM pre-incubated for 2 hrs by firefly luciferase protein re-folding assay
[33] = Induction of heat shock response in human HCT116 cells assessed as HSP70 protein expression at IC50 level by western blotting method relative to untreated control; type: cell-based; details: hct-116
[34] = Induction of heat shock response in human HCT116 cells assessed as HSP90 protein expression at IC50 level by western blotting method relative to untreated control; type: cell-based; details: hct-116
[35] = Induction of heat shock response in human HCT116 cells assessed as HSF1 protein expression at IC50 level by western blotting method relative to untreated control; type: cell-based; details: hct-116
[36] = Induction of heat shock response in human HCT116 cells assessed as HSP40 protein expression at IC50 level by western blotting method relative to untreated control; type: cell-based; details: hct-116
[37] = Induction of heat shock response in human HCT116 cells assessed as HSP27 protein expression at IC50 level by western blotting method relative to untreated control; type: cell-based; details: hct-116
[38] = Induction of heat shock response in human MIAPaCa2 cells assessed as HSF1 protein expression at IC50 level by western blotting method relative to untreated control; type: cell-based; details: mia paca-2
[39] = Induction of heat shock response in human MIAPaCa2 cells assessed as HSP90 protein expression at IC50 level by western blotting method relative to untreated control; type: cell-based; details: mia paca-2
Method in brief: (§2)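 MiaPaCa-2 cells, run alongside HCT-116, treated with compound at the line's level and also at 10-fold above it. Western blotting measured HSF1, hsp90, hsp70, hsp40 and hsp27 protein levels, quantified as fold change versus untreated control.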

[40] = Induction of heat shock response in human MIAPaCa2 cells assessed as HSP70 protein expression at IC50 level by western blotting method relative to untreated control; type: cell-based; details: mia paca-2
[41] = Induction of heat shock response in human MIAPaCa2 cells assessed as HSP40 protein expression at IC50 level by western blotting method relative to untreated control; type: cell-based; details: mia paca-2
[42] = Induction of heat shock response in human MIAPaCa2 cells assessed as HSP27 protein expression at IC50 level by western blotting method relative to untreated control; type: cell-based; details: mia paca-2; method in brief: as §2
HCT-116 [43] = test: Induction of apoptosis in human HCT116 cells at 1000 nM after 24 hrs by annexin V and 7-AAD staining based flow cytometry; type: functional
HCT-116 [44] = test: Induction of apoptosis in human HCT116 cells assessed as caspase 3/7 activation at 1000 nM after 24 hrs by luminometry; type: functional
MIA PaCa-2 [45] = test: Induction of apoptosis in human MIAPaCa2 cells assessed as caspase 3/7 activation at 1000 nM after 24 hrs by luminometry; type: functional
[46] = target: Heat shock protein HSP 90-beta (Oryctolagus cuniculus) (UniProt P30947); details: 100 nM
[47] = 80% EtOH/20% water, read-out: solubility

Structure (SMILES): COc1ccc(C[C@H]2NC(=O)[C@@H](C(c3ccccc3)c3ccccc3)NC(=O)[C@H](CC(C)C)NC(=O)[C@H](C(C)C)N(C)C(=O)[C@@H](CC(C)C)NC2=O)cc1
- pIC50 [1]: 5.29
- pIC50 [2]: 5.36
- solubility [3, 47]: 1500 µg/mL (≈ 2.03 mM)

Structure (SMILES): CC(C)C[C@H]1NC(=O)[C@@H](Cc2cscn2)NC(=O)[C@@H](C(c2ccccc2)c2ccccc2)NC(=O)[C@H](CCCCNC(=O)CCOCCOCCOCCOCCNC(=O)CCCC[C@@H]2SC[C@@H]3NC(=O)N[C@@H]32)NC(=O)[C@H](C(C)C)N(C)C1=O
- Activity [4]: Active
- Activity [5]: Active

More lines, main results first:

- solubility ([3]; buffer): 9500 µg/mL (≈ 13.3 mM)
- inhibition [6]: 42%
Structure (SMILES): CC(C)C[C@@H]1NC(=O)[C@H](C(C)C)N(C)C(=O)[C@@H](CC(C)C)NC(=O)[C@@H](Cc2cscn2)NC(=O)[C@@H](C(c2ccccc2)c2ccccc2)NC1=O (HELM PEPTIDE1{L.[O=C([C@H](N[*:1])C(c1ccccc1)c1ccccc1)[*:2]].[O=C([C@@H](Cc1cscn1)N[*:1])[*:2]].[dL].[meV]}$PEPTIDE1,PEPTIDE1,1:R1-5:R2$$$V2.0)
- pIC50 [1]: 5.30
- pIC50 [2]: 5.26
- inhibition [7]: Active
- inhibition [8]: Active
- inhibition [9]: Active
- inhibition [10]: Active
- inhibition [11]: Active
- inhibition [12]: Active
- inhibition [13]: Active
- inhibition [14]: Active
- inhibition [15]: Active
- inhibition [16]: Active
- fold change (FC) [17]: 2
- fold change (FC) [18]: 2
- fold change (FC) [19]: 2
- fold change (FC) [20]: 2
- fold change (FC) [21]: 2
- fold change (FC) [22]: 2
- fold change (FC) [23]: 2
- fold change (FC) [24]: 2
- fold change (FC) [25]: 2
- fold change (FC) [26]: 2
- Activity (HCT-116 [27]): 75%
- fold change (FC) (HCT-116 [28]): 4
- fold change (FC) (MIA PaCa-2 [29]): 4
- Activity (HCT-116 [30]): Active
- Activity (MIA PaCa-2 [31]): Active

- solubility [3, 47]: 5200 µg/mL (≈ 7.03 mM)
- inhibition [32]: 25%
Structure (SMILES): CC(C)C[C@@H]1NC(=O)[C@H](C(C)C)N(C)C(=O)[C@@H](CC(C)C)NC(=O)[C@@H](Cc2ccccc2)NC(=O)[C@@H]([C@H](OCc2ccccc2)c2ccccc2)NC1=O (HELM PEPTIDE1{L.[O=C([C@H](N[*:1])[C@H](OCc1ccccc1)c1ccccc1)[*:2]].[dF].[dL].[meV]}$PEPTIDE1,PEPTIDE1,1:R1-5:R2$$$V2.0)
- pIC50 [1]: 5.13
- pIC50 [2]: 5.11

- fold change (FC) [33]: 2
- fold change (FC) [34]: 2
- fold change (FC) [35]: 2
- fold change (FC) [36]: 2
- fold change (FC) [37]: 2
- fold change (FC) [38]: 2
- fold change (FC) [39]: 2
- fold change (FC) [40]: 2
- fold change (FC) [41]: 2
- fold change (FC) [42]: 2
- inhibition [46]: 17%
Structure (SMILES): C=CCNC1=C2C[C@@H](C)C[C@H](OC)[C@H](O)[C@@H](C)/C=C(\C)[C@H](OC(N)=O)[C@@H](OC)/C=C\C=C(/C)C(=O)NC(=CC1=O)C2=O [TANESPIMYCIN]
- Activity (HCT-116 [43]): 25%
- fold change (FC) (HCT-116 [44]): 2
- fold change (FC) (MIA PaCa-2 [45]): 2
